NR2E3 ag-1 = inhibitors of NR2E3-RetCOR corepressor binding, primary screen, NR2E3 agonist project, biochemical, TR-FRET, GST-NR2E3, biotin-RetCOR; Photoreceptor-specific nuclear receptor (Homo sapiens), Q9Y5X4; 1536-well; inhibition of corepressor binding, % at 4.78 µM; 0.12% of 320,000 active; AID 2300, 2010;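 active = percent inhibition above the cutoff of mean plus 3 SD of all tested compounds, set per screening campaign, cut at about 20% in these data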;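 also: 0% = DMSO wells and 100% = biotin wells as full block of FRET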
Target sequence (Q9Y5X4 whole entry, looked up): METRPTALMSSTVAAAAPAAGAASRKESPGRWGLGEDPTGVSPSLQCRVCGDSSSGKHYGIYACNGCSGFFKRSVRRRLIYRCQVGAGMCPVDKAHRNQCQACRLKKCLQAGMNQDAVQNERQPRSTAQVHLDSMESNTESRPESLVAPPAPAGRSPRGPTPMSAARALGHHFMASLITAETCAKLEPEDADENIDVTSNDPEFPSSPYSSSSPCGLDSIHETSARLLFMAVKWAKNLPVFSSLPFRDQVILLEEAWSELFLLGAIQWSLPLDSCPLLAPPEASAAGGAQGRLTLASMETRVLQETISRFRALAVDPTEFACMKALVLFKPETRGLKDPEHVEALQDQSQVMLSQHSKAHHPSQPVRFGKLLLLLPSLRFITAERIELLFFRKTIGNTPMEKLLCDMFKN
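System: GST-tagged NR2E3 plus biotinylated RetCOR corepressor; Buffer or medium: pH 7.5 Tris-based buffer; Probe or stimulus: RetCOR corepressor, biotinylated, 7 nM; Doses: compound at 4.8 µM, single dose; Schedule: 5 h incubation at 4 °C; Technique: time-resolved FRET; Evaluation: percent inhibition of TR-FRET ratio; Replication: one well per compound, singlicate testing.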
COUP-TFII inh = NR2F2 transcriptional activity inhibitors, primary screen, cell-based, luciferase reporter, HEK293T, luminescence; COUP transcription factor 2 (Homo sapiens), P24468; HEK293T NGFI-A luciferase reporter; inhibition, % at 8.6 µM; 0.7% of 370,000 active; AID 686940, 2013;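 active = inhibition above a per-plate cutoff, mean inhibition of test wells between control levels plus 3 SD, cut at about 38% in these data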;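 also: cells cotransfected with COUP-TFII expression vector driving the NGFI-A reporter; 0% = median of COUP-TF2 test wells and 100% = reporter-only cells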
NR2E3 ag-2 = NR2E3 agonists in two-hybrid cells, primary screen, cell-based, luminescence, CHO-S, Gal4-NCOR/VP16-NR2E3; Photoreceptor-specific nuclear receptor (Homo sapiens), Q9Y5X4; inhibition of corepressor binding, % at 3.98 µM; luciferase; 0.35% of 360,000 active;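 active = inhibition above the mean of all tested compounds plus 3 SD, cut at about 70% in these data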;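 also: 0% = DMSO with NR2E3 transfected cells and 100% = cells lacking NR2E3 construct; higher means lower luciferase signal from less NR2E3 corepressor binding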
GalR3 antag = GalR3 antagonists in HEK293 cells, primary screen, cell-based, fluorescence readout; HEK293 GalR3-CNG cAMP membrane potential fluorescence; galR3 body fused to GalR1 C-terminus; inhibition, % at 3 µM; 0.44% of 360,000 active;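 active = inhibition above the screen-wide average plus 3 SD, cut at about 13% in these data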;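 also: forskolin and galanin both at EC90 stimulate the cells; cAMP rise reported by CNG channel membrane potential dye signal; 0% = forskolin plus galanin with DMSO and 100% = forskolin alone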
Target sequence (O60755 1-299 limits assumed): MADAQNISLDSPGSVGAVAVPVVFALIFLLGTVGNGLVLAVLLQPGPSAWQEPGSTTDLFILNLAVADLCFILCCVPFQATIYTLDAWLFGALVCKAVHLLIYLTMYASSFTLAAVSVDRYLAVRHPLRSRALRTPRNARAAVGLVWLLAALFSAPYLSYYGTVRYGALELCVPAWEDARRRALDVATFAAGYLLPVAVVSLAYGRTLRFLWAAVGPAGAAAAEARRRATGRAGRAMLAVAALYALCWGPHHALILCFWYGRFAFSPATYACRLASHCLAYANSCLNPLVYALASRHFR
SMARCA2 act = SMARCA2 (BRM) function activators, primary screen, cell-based, luminescence, high throughput; MG213 cells, MMTV-luciferase reporter, dexamethasone, overnight; activation, % at 9.1 µM; 1% of 370,000 active; AID 652017, 2013; in the data active = activation above about 7.8%;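 also: 0% = vehicle wells and 100% = reference activator wells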
GalR3 conf = GalR3 antagonist hit confirmation, cell-based, fluorescence, triplicate; 59% of 1,600 active; inhibition, % at 3 µM; shares compounds with GalR3 antag; HEK293 GalR3 CNG cAMP biosensor, membrane potential fluorescence; galR3 fused to GalR1 carboxy tail; challenged with forskolin and galanin at EC90;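 active = inhibition above the primary screen's cutoff, the mean inhibition of all screened compounds plus 3 SD, cut at about 13% in these data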;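 also: 0% = forskolin plus galanin and 100% = forskolin alone with DMSO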
CNG parental = nonspecific cAMP agonists in parental HEK-CNG cells, counter-screen for GalR3 antagonist project, cell-based, fluorescence, high throughput. 10% of 1,600 active. HEK293-CNG parental cells, cAMP membrane potential fluorescence; normalised: DMSO wells 0%, forskolin wells 100%. shares compounds with GalR3 antag. activation, % at 3 µM; in the data active = activation above about 1.3%
VP16 Luc counter = Gal4-VP16 luciferase reporter inhibitors, counter-screen for COUP-TFII antagonist project, cell-based, luminescence, HEK293; shares compounds with COUP-TFII inh; inhibition, % at 8.5 µM; 25% of 2,500 active; AID 687007, 2013; in the data active = inhibition above about 13%
NR2F2 inh conf = NR2F2 transcriptional activity inhibitors, confirmation, cell-based, luciferase reporter, HEK293, triplicate | shares compounds with COUP-TFII inh | HEK293 NGFI-A luciferase reporter, luminescence | inhibition, % at 8.5 µM | 45% of 2,500 active;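 active = mean inhibition over three repeats above a set limit taken from the earlier primary screen, cut at about 38% in these data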;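 also: 100% = cells given the luciferase reporter alone without the COUP-TF2 vector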
An asterisk follows results filed as active; nt = no result given. A selection: hits, their analogues and other compounds. The true share with any hit is near 2.2%.

SMILES | NR2E3 ag-1 | COUP-TFII inh | NR2E3 ag-2 | GalR3 antag | SMARCA2 act | GalR3 conf | CNG parental | VP16 Luc counter | NR2F2 inh conf
COC(=O)[C@]12CCCCC=C1N(Cc1cccc3ccccc13)C(=O)[C@H](CC(=O)NCc1ccc(OC)c(OC)c1)C2 | nt | 97* | 12 | 14* | -6 | 76* | 0 | 6 | 58*
COc1ccc(C2/C=C\CN(C(=O)Nc3ccccc3)CC(=O)N2Cc2ccc(F)cc2)cc1 (centres undefined) | -4 | -9 | 8 | -4 | 0 | nt | nt | nt | nt
Cc1cc(=O)[nH]c(SCC(=O)Nc2cccc(C)c2C)n1 | nt | 13 | nt | nt | -3 | nt | nt | nt | nt
COC(=O)Cn1nc(-c2ccccc2)c2cccc(C(F)(F)F)c21 | nt | -10 | nt | nt | nt | nt | nt | nt | nt
Cc1cc(Cl)c(S(=O)(=O)NC2CCCC2)cc1OCC(=O)NC1CCCCC1 | 0 | 53* | 36 | 66* | -5 | 47* | 0 | 3 | 53*
COc1ccc(-c2oc3ccc(N4CCOCC4)cc3c2C#CCO)cc1 | 1 | 71* | -7 | 57* | -3 | 30* | -1 | 5 | 53*
Cc1oc(-c2ccc(Cl)cc2)nc1CN1CCCC(C(=O)N2CCN(C(=O)c3ccco3)CC2)C1 (centres undefined) | -1 | 74* | 9 | 84* | -2 | 101* | 1 | 14* | 63*
Cc1ccccc1OCCCCn1cnc2ccccc21 | 1 | 39* | 68 | 77* | -6 | 19* | -1 | -16 | 17
Cc1ccc(-n2ncc3c(SCc4cccc(C)c4)ncnc32)cc1 | 2 | -20 | -33 | 1 | 3 | nt | nt | nt | nt
COc1ccc(C#CCN(C)/C(N)=N/C(=O)OCc2ccccc2)cc1 | nt | 17 | nt | nt | -4 | nt | nt | nt | nt
NCCCC[C@H](NC(=O)C1CCNCC1)c1nnc([C@@H](N)Cc2ccc(O)cc2)o1 | 2 | 5 | -25 | nt | 0 | -1 | 0 | nt | nt
CCOc1ccc(-n2c(-c3ccccc3)c[n+]3c2CCCCC3)cc1 | 0 | 67* | -11 | 51* | -8 | 78* | 1 | 8 | 49*
Cc1ccc(Oc2ccccc2NC(=O)CSCC(=O)Nc2cc(C)on2)cc1 | 0 | 62* | -6 | 84* | -6 | 68* | 0 | 4 | 49*
N=c1c2c(-c3ccccc3)c(-c3ccccc3)n(Cc3ccccc3)c2ncn1C1CCOCC1 | nt | 16 | nt | nt | 0 | nt | nt | nt | nt
COc1ccc(C)c(NC(=O)[C@@H]2CCCN2S(=O)(=O)c2cccc3cccnc23)c1 | nt | 12 | nt | nt | nt | nt | nt | nt | nt
CCOC(=O)C1CCN(S(=O)(=O)c2cc(Br)cc3c2N(C(=O)C2CC2)CC3)CC1 | 2 | -5 | 16 | -5 | -3 | nt | nt | nt | nt
COc1ccc(CC(=O)Nc2cccc(S(=O)(=O)N3CCOCC3)c2)cc1OC | -4 | 47* | 38 | 41* | -4 | 18* | 0 | 2 | 30
CS(=O)(=O)c1ccc(C(=O)OCC(=O)N2CCN(CCC3CCCCC3)CC2)cc1[N+](=O)[O-] | nt | 2 | -4 | -10 | -11 | nt | nt | nt | nt
CCCCCCCC[n+]1cccc2c3ccccc3ccc21 | 1 | 80* | 10 | 65* | -11 | 54* | 3.1* | 14* | 77*
COc1ccc(C(=O)Nc2ccc3c(c2)C(=O)N(C)[C@H]2CC[C@H](CC(=O)NCC4CC4)O[C@@H]2CO3)cc1 | nt | -9 | nt | nt | -4 | nt | nt | nt | nt
O=c1c2cc3cc4c(cc3nc2ncn1Cc1cccnc1)OCO4 | nt | 3 | nt | nt | -2 | nt | nt | nt | nt
Cc1ccc(N)c([N+](=O)[O-])c1 | 0 | 8 | 15 | 0 | -5 | nt | nt | nt | nt
CCCCNS(=O)(=O)/C=C/c1cc2c(cc1CNC(=O)OC(C)(C)C)OCO2 | nt | -7 | nt | nt | -3 | nt | nt | nt | nt
Cc1cccc(C)c1NC(=O)N1CCN(c2nc3ccccc3s2)CC1 | 1 | 48* | -16 | 39* | -5 | 2 | 0 | -14 | 26
Cc1nc2sc(C(=O)NCc3ccc4c(c3)OCO4)c(N)c2c(C)c1Cl | nt | -12 | nt | nt | -2 | nt | nt | nt | nt
SMILES | NR2E3 ag-1 | COUP-TFII inh | NR2E3 ag-2 | GalR3 antag | SMARCA2 act | GalR3 conf | CNG parental | VP16 Luc counter | NR2F2 inh conf
COC(=O)CCC/C=C1/SCC(NC(=O)c2ccccc2)C1O (centres undefined) | 3 | 10 | -14 | 4 | -3 | nt | nt | nt | nt
COc1ccc(-c2ccc3oc(-c4ccc(OC)cc4)c(C#CCO)c3c2)cc1 | -4 | 45* | -7 | 95* | -3 | 110* | -1 | -5 | 70*
CCN(CC)S(=O)(=O)c1ccc(NC(=O)c2ccc(N(C)S(C)(=O)=O)cc2)cc1 | -6 | 68* | -18 | 103* | -3 | 104* | 0 | 3 | 53*
COc1cccc(N2CCN(c3ncnc4c3cnn4-c3ccc(C)cc3C)CC2)c1 | 3 | 97* | 43 | 67* | -4 | 97* | 0 | 27* | 91*
Cc1cc(C)nc(/N=C(\N)Nc2ccc(CC(=O)OC(C)C)cc2)n1 | 3 | 51* | 36 | 86* | -2 | 58* | 1.4* | 1 | 18
Nc1nc(F)nc2c1ncn2[C@@H]1O[C@H](COP(=O)(O)O)[C@@H](O)[C@@H]1O | nt | -16 | nt | nt | -5 | nt | nt | nt | nt
COc1ccc(C(=O)N2CCN(c3ccc([N+](=O)[O-])c(NCCc4ccc(OC)c(OC)c4)c3)CC2)cc1 | -1 | 39* | 24 | 24* | -5 | 92* | 0 | 12 | 89*
CCCCCCCCCn1ccc(=N)cc1 | 0 | 77* | 12 | 96* | -11 | 110* | 0 | 22* | 82*
CC1(C)CC2CC(C)(CN2S(=O)(=O)c2ccc(C(=O)Nc3ccc(S(=O)(=O)N4CCOCC4)cc3)cc2)C1 (centres undefined) | 2 | 53* | 3 | 87* | -3 | 118* | -3 | 6 | 64*
